Data set [1] addresses PI3-kinase p110-delta/p85-alpha (Homo sapiens, UniProt O00329). Nature of the data set: Inhibition of recombinant human His-tagged PIK3CD/PIK3R1 expressed in baculovirus expression system using PIP2 as substrate incubated for 1 hr by ADP-glo assay. (In general: ADP-Glo first removes unused ATP, then detects ADP through luciferase.)
For data set [2], the species on record is Homo sapiens. Nature of the data set: Selectivity ratio, ratio of IC50 for recombinant human PIK3CB to recombinant human His-tagged PIK3CD/PIK3R1 expressed in baculovirus expression system.
The species named for data set [3] is Homo sapiens. Nature of the data set: Selectivity ratio, ratio of IC50 for recombinant human N-terminal FLAG-tagged mTOR (1362 to end amino acids) to IC50 for recombinant human PI3Kalpha.
Data set [4] is filed under the species Homo sapiens. Nature of the data set: Selectivity ratio, ratio of IC50 for recombinant human N-terminal FLAG-tagged mTOR (1362 to end amino acids) to IC50 for recombinant human His-tagged PIK3CD/PIK3R1 expressed in baculovirus expression system.
The target of data set [5] is T1, Histone deacetylase (Homo sapiens) (UniProt Q13547+O15379+Q9UBN7+Q92769+Q9UQL6+Q8WUI4+Q9BY41+Q96DB2+P56524+Q9UKV0+Q969S8). Nature of the data set: Inhibition of HDAC in human HCT116 cells assessed as increase in acetylated histone H3 levels after 16 hrs by Western blot analysis. In kind it is cell-based. The gist of the method: (§1)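 HCT116 cells lysed in RIPA after washes in cold PBS. 40 μg protein run on 10−12% SDS-PAGE and transferred to nitrocellulose. Membrane blocked in 5% milk/TBST for 0.5 h, primary antibodies 1:1000 overnight at 4 °C, secondary 1:1000 for 1 h, ECL detection.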

The target of data set [6] is T1, Histone deacetylase (Homo sapiens). In words: Inhibition of HDAC in human HCT116 cells assessed as increase in acetylated p53 levels after 16 hrs by Western blot analysis. In kind it is cell-based. The gist of the method:
as §1
A general note: A western blot detects proteins with antibodies after separation by electrophoresis.

For data set [7], the species on record is Homo sapiens. In words: Inhibition of HDAC/PI3K in human HCT116 cells assessed as increase in cleaved PARP level at 0.02 to 0.5 uM after 16 hrs by Western blot analysis. In kind it is cell-based. The gist of the method: (§2)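 Immunoblot of HCT116 lysates (RIPA). 40 μg protein per lane on 10−12% SDS-PAGE, transferred to nitrocellulose, blocked 0.5 h in 5% milk/TBST. Primary antibodies 1:1000 overnight at 4 °C, secondary 1:1000 for 1 h, bands visualized by enhanced ECL.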

Data set [8] concerns HCT-116. In words: Induction of apoptosis in human HCT116 cells after 48 hrs by Annexin V-FITC/propidium iodide staining-based flow cytometric analysis. In kind it is functional, cell-based. For orientation: Flow cytometry measures light scatter and fluorescence of single cells or particles in a stream.
In data set [9] the test system is HCT-116. In words: Induction of apoptosis in human HCT116 cells assessed as live cells at 500 nM after 48 hrs by Annexin V-FITC/propidium iodide staining-based flow cytometric analysis (reference value: 89.6%). In kind it is functional.
The subject of data set [10] is HCT-116. In words: Induction of apoptosis in human HCT116 cells assessed as late apoptotic cells at 500 nM after 48 hrs by Annexin V-FITC/propidium iodide staining-based flow cytometric analysis (reference value: 3.87%). In kind it is functional.
The test system of another data set is MDA-MB-453. Nature of the data set: Antiproliferative activity against human MDA-MB-453 cells after 96 hrs by MTT assay. In kind it is functional, cell-based. To be noted: MDA-MB-453, 96 h.
Data set [11] is described as follows: Selectivity index, ratio of IC50 for human PBMC cells to IC50 for human HCT116 cells. In kind it is toxicity. The note with it: PBMC cells and HCT116 cells, read-out: Ratio IC50. The gist of the method: (§3)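 Ratio of IC50s from the MTT assay: PBMC or LO2 cells versus HCT116. Cells seeded at 2000/well, attached overnight at 37 °C, treated 96 h, MTT 4 h, formazan dissolved in DMSO, A570.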

Data set [12] can be described thus: Selectivity index, ratio of IC50 for human LO2 cells to IC50 for human HCT116 cells. In kind it is toxicity. The note with it: LO2 cells and HCT116 cells, read-out: Ratio IC50. The gist of the method:
as §3

The nature of data set [13]: Drug metabolism in rat bile assessed as glucuronide metabolite formation at 0.74 mg/kg, iv after 1 hr by LC/MS/MS analysis. In kind it is ADME, organism-based. The note with it: in vivo.
The target of data set [14] is Dual specificity tyrosine-phosphorylation-regulated kinase 1B (Homo sapiens) (UniProt Q9Y463). In words: Binding affinity to wild-type human full length DYRK1B (M1 to S629 residues) expressed in bacterial expression system assessed as residual binding level at 1 uM by Kinomescan method relative to control. The gist of the method:
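Kinomescan binding screen at 1 μM across 97 kinases.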

For data set [15], the species on record is Homo sapiens. Nature of the data set: Inhibition of PI3K in human HCT116 cells assessed as reduction in AKT phosphorylation at T308 residue at 0.5 to 5 uM after 16 hrs by Western blot analysis. In kind it is cell-based. The gist of the method:
as §2

Data set [16] relates to HCT-116. Nature of the data set: Antitumor activity against human HCT116 cells xenografted in athymic nude BALB/c mouse assessed as tumor growth inhibition at 100 mpk, po measured 2 times every week relative to control. The note with it: HCT-116, po, read-out: TGI. In kind it is functional. The gist of the method: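 Female BALB/c-nu/nu mice, 6–8 weeks, given 2 × 10^6 HCT116 cells in 0.2 mL saline s.c. right flank; randomized at 100–200 mm3. Daily oral dosing in 0.5% cmc with Tween 80; vehicle controls.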

The test system of data set [17] is Mus musculus. In words: In vivo inhibition of PI3K in tumor of human HCT116 cells xenografted in athymic nude BALB/c mouse assessed as reduction in phosphorylated AKT expression at S473 residue by DAB staining based immunohistochemistry method. In kind it is functional, organism-based. The gist of the method: (§4)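 HCT116 xenograft tumors from treated and vehicle mice stained immunohistochemically for Ki67, acetyl-H3 and p-AKT(S473) (200×); integrated optical density quantified; mean ± SEM, n = 5−7, one-way ANOVA versus vehicle.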

The subject of data set [18] is Mus musculus. Nature of the data set: In vivo inhibition of HDAC in tumor of human HCT116 cells xenografted in athymic nude BALB/c mouse assessed as increase in acetylated histone-H3 expression by DAB staining based immunohistochemistry method. In kind it is functional, organism-based. The gist of the method: as §4
For data set [19], the system named is HGC-27. In words: Antitumor activity against human HGC27 cells xenografted in athymic nude BALB/c mouse assessed as tumor growth inhibition at 100 mpk, po measured 2 times every week. In kind it is functional. The note with it: HGC-27, po, read-out: TGI.
For data set [20], the system named is HGC-27. In words: Antitumor activity against human HGC27 cells xenografted in athymic nude BALB/c mouse assessed as tumor growth inhibition at 200 mpk, po measured 2 times every week. In kind it is functional. The note with it: HGC-27, po, read-out: TGI. The gist of the method: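 HGC-27 xenograft: 2 × 10^6 cells in 0.2 mL saline s.c. right flank of female BALB/c-nu/nu mice (6–8 weeks); randomized at 100–200 mm3. Oral dosing in 0.5% cmc with Tween 80, intraperitoneal in saline; vehicle given orally daily.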

Data set [21] in a line: Drug level in BALB/c mouse plasma xenografted with human HGC27 cells at 30 mg/kg, ip measured 0.5 hrs post last dose. In kind it is ADME, organism-based. The gist of the method: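 HGC-27 xenografted nude mice dosed po (0.5% cmc/Tween 80) or ip (saline); at end of treatment, 0.5 h after final dose, plasma and tumor tissue collected and compound concentration measured (ng/mL plasma, ng/g tumor).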

In data set [22] the test system is Mus musculus. In words: In vivo inhibition of PI3K/HDAC in tumor of human HGC27 cells xenografted in athymic nude BALB/c mouse assessed as reduction in phosphorylated Ki67 expression by DAB staining based immunohistochemistry method. In kind it is functional, organism-based. The gist of the method: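 HGC-27 xenograft tumors from treated and vehicle mice immunostained for Ki67, Ac-H3 and p-AKT(S473) (200×); integrated optical density analysed; mean ± SEM, n = 5−7, one-way ANOVA versus vehicle.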

Data set [23] is described as follows: Drug metabolism in rat bile assessed as hydrolyzed metabolite formation at 0.74 mg/kg, iv after 1 hr by LC/MS/MS analysis. In kind it is ADME, organism-based. To be noted: in vivo.

The structures appear in SMILES notation. Calls of active or inactive are those of the source. The calls are words filed in the database; no cut-off is given here.

Sequence of PI3-kinase p110-delta/p85-alpha (P27986 whole entry): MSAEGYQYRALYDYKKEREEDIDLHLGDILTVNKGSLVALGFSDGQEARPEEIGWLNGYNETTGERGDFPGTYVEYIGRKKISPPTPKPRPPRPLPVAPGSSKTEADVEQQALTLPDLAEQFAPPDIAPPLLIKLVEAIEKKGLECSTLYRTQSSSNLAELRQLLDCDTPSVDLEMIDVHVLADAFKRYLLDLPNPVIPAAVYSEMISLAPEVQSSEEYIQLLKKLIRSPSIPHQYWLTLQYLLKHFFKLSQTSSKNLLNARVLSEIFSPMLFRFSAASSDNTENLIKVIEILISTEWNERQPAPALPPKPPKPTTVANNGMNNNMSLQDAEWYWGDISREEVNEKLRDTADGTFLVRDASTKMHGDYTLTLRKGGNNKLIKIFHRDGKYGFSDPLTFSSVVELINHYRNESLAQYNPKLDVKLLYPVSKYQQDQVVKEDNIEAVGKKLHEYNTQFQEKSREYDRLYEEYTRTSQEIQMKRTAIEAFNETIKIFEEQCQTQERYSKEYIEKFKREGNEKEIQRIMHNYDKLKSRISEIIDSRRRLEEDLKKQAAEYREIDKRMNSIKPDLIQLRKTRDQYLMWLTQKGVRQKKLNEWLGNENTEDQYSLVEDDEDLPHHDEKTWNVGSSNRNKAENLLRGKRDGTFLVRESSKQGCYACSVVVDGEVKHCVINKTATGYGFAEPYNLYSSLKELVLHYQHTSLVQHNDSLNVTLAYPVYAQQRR
Sequence of PI3-kinase p110-delta/p85-alpha (O00329 whole entry): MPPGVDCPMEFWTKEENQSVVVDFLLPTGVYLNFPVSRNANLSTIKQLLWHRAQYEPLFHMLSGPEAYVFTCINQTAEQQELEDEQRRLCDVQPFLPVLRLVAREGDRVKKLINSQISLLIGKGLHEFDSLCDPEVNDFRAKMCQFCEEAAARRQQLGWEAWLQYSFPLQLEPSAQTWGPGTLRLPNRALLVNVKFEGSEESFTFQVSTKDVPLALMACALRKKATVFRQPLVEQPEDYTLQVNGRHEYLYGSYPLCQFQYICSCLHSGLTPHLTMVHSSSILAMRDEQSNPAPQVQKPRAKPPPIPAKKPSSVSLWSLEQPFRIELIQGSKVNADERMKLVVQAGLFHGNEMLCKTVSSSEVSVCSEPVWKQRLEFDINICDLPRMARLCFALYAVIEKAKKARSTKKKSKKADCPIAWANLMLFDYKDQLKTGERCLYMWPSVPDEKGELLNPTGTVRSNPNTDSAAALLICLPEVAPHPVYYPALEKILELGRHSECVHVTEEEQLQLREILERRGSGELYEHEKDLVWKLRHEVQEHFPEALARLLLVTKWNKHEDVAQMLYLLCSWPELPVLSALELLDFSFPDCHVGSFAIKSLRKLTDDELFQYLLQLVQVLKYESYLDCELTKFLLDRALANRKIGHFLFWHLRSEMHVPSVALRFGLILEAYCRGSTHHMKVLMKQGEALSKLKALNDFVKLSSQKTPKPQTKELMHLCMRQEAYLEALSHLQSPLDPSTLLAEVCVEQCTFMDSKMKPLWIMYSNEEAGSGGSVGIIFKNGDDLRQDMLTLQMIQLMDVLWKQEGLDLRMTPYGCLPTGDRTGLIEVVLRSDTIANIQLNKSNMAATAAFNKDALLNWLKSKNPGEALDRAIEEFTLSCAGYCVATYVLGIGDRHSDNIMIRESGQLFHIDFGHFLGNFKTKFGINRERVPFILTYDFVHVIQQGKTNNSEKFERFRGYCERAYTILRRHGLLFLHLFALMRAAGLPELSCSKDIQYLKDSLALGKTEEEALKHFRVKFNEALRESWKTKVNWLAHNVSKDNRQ
Sequence of Dual specificity tyrosine-phosphorylation-regulated kinase 1B (Homo sapiens) (Q9Y463 whole entry, looked up, the tested form may be a part): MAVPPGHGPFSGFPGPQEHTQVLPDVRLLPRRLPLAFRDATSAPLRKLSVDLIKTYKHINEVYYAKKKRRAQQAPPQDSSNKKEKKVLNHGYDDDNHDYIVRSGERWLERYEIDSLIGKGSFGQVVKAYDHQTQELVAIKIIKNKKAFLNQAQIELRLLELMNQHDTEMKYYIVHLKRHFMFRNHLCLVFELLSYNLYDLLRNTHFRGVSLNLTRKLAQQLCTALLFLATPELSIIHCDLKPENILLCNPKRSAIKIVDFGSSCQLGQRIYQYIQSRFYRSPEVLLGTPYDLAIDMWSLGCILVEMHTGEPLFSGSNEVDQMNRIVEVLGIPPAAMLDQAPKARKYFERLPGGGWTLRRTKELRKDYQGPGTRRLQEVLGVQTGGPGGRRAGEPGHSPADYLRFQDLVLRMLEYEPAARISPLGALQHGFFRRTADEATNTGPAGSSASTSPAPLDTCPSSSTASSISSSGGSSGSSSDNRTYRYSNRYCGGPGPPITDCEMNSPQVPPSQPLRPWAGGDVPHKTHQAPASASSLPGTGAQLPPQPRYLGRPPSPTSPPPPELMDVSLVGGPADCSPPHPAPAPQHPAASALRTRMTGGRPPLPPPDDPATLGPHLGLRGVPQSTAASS

In general, IC50 refers to the concentration at which inhibition is half-maximal. For `COc1ccc(-c2cc(OCCN(C)c3ncc(C(=O)NO)cn3)c3ncnc(C)c3c2)cn1`, the IC50 came to 0.029 µM in [1] and 0.004 µM in the data set on MDA-MB-453. Moreover, the results for the Ratio IC50 in the data set filed under Homo sapiens [2], in the data set listed under Homo sapiens [3] and in the data set listed under Homo sapiens [4] were over 5, over 27 and over 27, respectively. Further, the inhibition entry in data set [5] and in [6] was “Dose-dependent effect” in each case. Besides, the inhibition entry in the data set listed under Homo sapiens [7] was “Active”. In addition, the Activity result in the data set with HCT-116 [8] was “Dose-dependent effect”; in the data set with HCT-116 [9], 43.8%; in the data set with HCT-116 [10], 24.4%. Moreover, the selectivity ratio was determined as 8240 in [11] and 1430 in data set [12].

With `COc1ncc(-c2cc(OCCCCCCC(=O)NO)c3ncnc(C)c3c2)cc1F`, the Drug metabolism result in data set [13] and in data set [23] was “Metabolite_Detected” in each case. Further, the Activity was 29% in data set [14], “Dose-dependent effect” in the data set with HCT-116 [8], 67.9% in the data set on HCT-116 [9] and 10.3% with HCT-116 [10]. The inhibition result in the data set filed under Homo sapiens [15] and with Mus musculus [22] was “Active” each time. The IC50 with MDA-MB-453 is 0.3 µM. Besides, the inhibition in vivo at 100 mg/kg in the data set with HCT-116 [16] was 18.3%; with HGC-27 [19] it was 15.2%. In addition, the inhibition result with Mus musculus [17] and in the data set with Mus musculus [18] was “Dose-dependent effect” each time. In addition, the inhibition in vivo at 200 mg/kg in the data set on HGC-27 [20] amounted to 45.9%. In data set [21], this compound gave a concentration at 0.5 h of 0.577 µg/mL.

The record behind these values is ChEMBL document CHEMBL4311940, “Design, Synthesis, and Biological Evaluation of 4-Methyl Quinazoline Derivatives as Anticancer Agents Simultaneously Targeting Phosphoinositide 3-Kinases and Histone Deacetylases” (J Med Chem, 2019).
